# FLuc inhib CS: inhibits firefly luciferase, flagging false hits in luciferase inhibition screens. P08659. ATPLite firefly luciferase biochemical luminescence, 10 min. inhibition, % at 10 µM. 200,000 compounds, 1.5% hits. AID 1006;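 active = inhibition above about 50% when tested at 10 µM, limit read from the data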
# Target sequence (P08659 whole entry, looked up): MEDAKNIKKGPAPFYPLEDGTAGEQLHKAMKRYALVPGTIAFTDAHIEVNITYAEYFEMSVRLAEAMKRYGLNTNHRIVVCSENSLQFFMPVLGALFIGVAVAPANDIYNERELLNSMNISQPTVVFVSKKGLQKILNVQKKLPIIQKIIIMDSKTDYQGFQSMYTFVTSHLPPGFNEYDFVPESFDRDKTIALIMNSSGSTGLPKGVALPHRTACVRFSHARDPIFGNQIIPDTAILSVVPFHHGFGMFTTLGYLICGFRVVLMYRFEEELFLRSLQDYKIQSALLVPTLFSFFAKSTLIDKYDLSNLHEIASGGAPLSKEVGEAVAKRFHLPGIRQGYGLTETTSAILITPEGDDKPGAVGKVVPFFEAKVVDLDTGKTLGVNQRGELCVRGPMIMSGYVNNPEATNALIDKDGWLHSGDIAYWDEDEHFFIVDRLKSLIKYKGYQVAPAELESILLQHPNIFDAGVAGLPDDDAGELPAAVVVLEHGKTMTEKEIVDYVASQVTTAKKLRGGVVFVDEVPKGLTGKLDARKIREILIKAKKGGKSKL
# STAT1 act: STAT1 signaling activation; AID 932; NIH 3T3 STAT1-luciferase reporter, IFN-gamma, luminescence; 100% = IFN-gamma alone, no compound; 200,000 compounds, 2.6% hits; activation (% of control), % at 5.5 µM;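 active = activation above the screen-wide mean activation plus 3 SD, cut at about 130% in these data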;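 note: raw ratio to IFN-gamma control signal so 100% means no change and 0% no light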
# sdo1 growth: compounds rescuing growth of sdo1-depleted yeast, bone marrow failure model; AID 817; 140,000 compounds, 0.21% hits; z-score at 10 µM; S. cerevisiae sdo1-depleted JHY4D growth rescue, OD600 30 h; hits give high values; pdr5 snq2 efflux-pump mutant strain;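 active = z-score above 3 at both the 24 hr and the 30 hr optical density reads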;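 note: z-score against mean and SD of all compound wells on the same plate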
# APP 5'UTR act: APP 5'UTR luciferase reporter activation | activation, % at 2 µM | 190,000 compounds, 1% hits | SH-SY5Y APP 5'UTR luciferase reporter, luminescence; zero percent = DMSO vehicle wells;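 active = activation above a set limit, based on mean plus 3 SD of controls, cut at about 140% in these data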
# NF-kB neuron act: compounds increasing NF-kB expression in human neuronal cells | NF-kB reporter expression; hits give high values | AID 1239 | fold change at 12.5 µM | 190,000 compounds, 1.6% hits; in the data active = fold change above about 3.3
# FLuc act counter: firefly luciferase counter-screen for stimulation assays | P08659 | 200,000 tested, under 10 active | ATPlite luciferase biochemical, luminescence, 10 min; 0 = ATP-free wells, 1 = DMSO control | activation factor at 10 µM;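 active = luciferase activation factor, scaled between plate controls, of at least 2 with compound at 10 µM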
#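 assay system = Luciferase/luciferin detection reagent, cell-free biochemical luciferase assay | also added = ATP substrate | times = 10 min post-reagent at room temperature | measured by = luminescence from luciferase reaction | measure = luciferase activation, seen as luminescence increase over controls | benchmarks = low control with PBS replacing ATP, high control enzyme plus ATP without compound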
# STAT1 activ conf: STAT1 activation, confirmation assay; shares compounds with STAT1 act; activation (% of control), % at 5.7 µM; 1,200 compounds, 97% hits; AID 1262; NIH 3T3 STAT1-luciferase reporter, IFN-gamma potentiation, luminescence; 100% = IFN-gamma EC80 alone, no compound;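 active = activation above a set limit carried over from the earlier primary STAT1 screen, cut at about 140% in these data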;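 note: simple ratio to median IFN-gamma plus DMSO wells so 0% means no light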
# NFkB act: counter-screen for STAT1 activators: NF-kappaB activation; 1,200 compounds, 43% hits; shares compounds with STAT1 act; HEK293T NF-kB luciferase reporter, TNF-alpha stimulated, luminescence; 100% = TNF-alpha with vehicle only; activation (% of control), % at 5.7 µM; AID 1306;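 active = activation above the mean of solvent-only control wells plus 3 SD, set per campaign, cut at about 130% in these data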;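 note: TNF-alpha given at a submaximal dose yielding about 80% of full reporter signal; values are well signal over median control so 100% means no change and 0% no light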
# STAT3 act 2: activates human STAT3, counter-screen to STAT1 activators; U3A cells STAT3-luciferase reporter, IL-6, luminescence; cells lack STAT1; 100 = IL-6 alone, no compound effect; 1,200 compounds, 46% hits; activation (% of control), % at 5.7 µM; shares compounds with STAT1 act; AID 1316;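 active = activation above the solvent-only control well mean plus 3 SD, set per plate batch, cut at about 110% in these data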;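 note: 0% = no luminescence and 100% = median IL-6 plus DMSO wells; higher means more STAT3 reporter activation so hits are non-selective activators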
# * = called active by the depositor; · = no result given. An excerpt weighted towards active compounds, which were near 4.3% of everything screened.
SMILES,FLuc inhib CS,STAT1 act,sdo1 growth,APP 5'UTR act,NF-kB neuron act,FLuc act counter,STAT1 activ conf,NFkB act,STAT3 act 2
Cc1cc(C)cc(NC(=O)c2ccc([N+](=O)[O-])o2)c1,-6,162*,·,-71,6.1*,1.1,115,116,108
CCCOc1cccc(OCC(=O)Nc2nc3ccccc3[nH]2)c1,15,98,-0.75,-2,1.1,0.8,·,·,·
COc1ccc(-c2cn3cccc(C)c3n2)cc1Br,57*,172*,0.04,137*,4.8*,0.4,191*,130,102
COc1ccc(/C=C2\OC(=O)c3c(OC)cccc32)cc1OC,50*,169*,-0.89,101,3,0.5,209*,139*,112*
CC(=O)c1c(C)[nH]c(C(=O)OCC(=O)Nc2ccc(Cl)cc2[N+](=O)[O-])c1C,-4,75,-1.1,4,0.43,1,·,·,·
CCC(=O)Nc1nc2ccc3sc(C)nc3c2s1,40,168*,·,79,1.5,0.6,189*,121,143*
Nc1c(C(=O)O)cnc2c(-c3ccc(Cl)cc3)cnn12,58*,194*,·,122,4.9*,0.4,219*,132,152*
CC1CCN(C(=O)/C=C/c2ccc(C(C)(C)C)cc2)CC1,10,106,-0.16,28,2,0.9,·,·,·
CC(=O)c1ccc(NC2=C(N3CCOCC3)C(=O)c3ccccc3C2=O)cc1,-5,91,-0.53,4,0.7,1.1,·,·,·
Cc1cc(/C=C(\C#N)C(=O)NCc2cccs2)c(C)n1-c1ccccc1F,49,151*,-0.63,115,1.2,0.5,169*,130,121*
O=C(O)COc1ccc(C(=O)Cc2ccc3c(c2)OCCCO3)c(O)c1,4,90,1.5,-4,1,1,·,·,·
Cc1ccc(-c2nc3sc4c(c3c(=O)n2N)CCCC4)cc1,12,178*,-0.95,143*,5.1*,0.9,224*,143*,105
CC(C)C(=O)N1CCN(c2ccc(NC(=O)c3ccc([N+](=O)[O-])o3)cc2Cl)CC1,-4,153*,·,-96,0.15,1,105,105,111*
O=C(Nc1nnc(C23CC4CC(CC(C4)C2)C3)s1)c1ccco1,28,152*,-1.4,87,0.94,0.7,190*,131,120*
O=C(CN1C(=O)C(=O)N(Cc2ccco2)C1=O)NC1CCCCC1,3,102,·,22,0.94,1,·,·,·
COc1ccc(CN2CCN(C(C)C)C(CCO)C2)cc1Cn1cncn1 (configuration not stated),-2,98,·,0,·,1,·,·,·
CCOc1ccc(NC(=O)c2ccco2)c([N+](=O)[O-])c1,30,164*,0.72,99,6*,0.7,191*,136*,110
Cn1nnc2cc(C(=O)Nc3ccc4ccccc4c3)ccc21,18,154*,·,130,4.3*,0.8,242*,138*,98
Cc1nn(-c2ccccc2)c(N)c1N=Nc1ccccc1,10,176*,-0.53,156*,6.8*,0.9,198*,140*,141*
Cc1ccc(-c2cc3nc(C)cc(NCc4ccco4)n3n2)cc1,68*,151*,-1.2,137*,4.1*,0.3,172*,114,109
Cc1ccsc1-c1nc(CN(C)C(C2CC2)C2CC2)c(C)o1,-6,106,·,14,1.7,1.1,·,·,·
O=C(Nc1ccccc1)N1CCc2ccccc2C1,29,122,-0.53,82,2.4,0.7,·,·,·
Cc1ccc(C)c(N2CCN(c3cnn(-c4nc5ccccc5s4)c(=O)c3Cl)CC2)c1,23,156*,0.81,126,1.6,0.8,182*,126,105
N#C/C(=C\c1ccc(N2CCOCC2)o1)c1ccccc1,16,161*,-1.1,28,1.9,0.8,235*,150*,126*
CC(C)(C)C(=O)Nc1cccc(OC(F)(F)C(F)Cl)c1 (configuration not stated),-3,102,·,9,1.1,1,·,·,·
SMILES,FLuc inhib CS,STAT1 act,sdo1 growth,APP 5'UTR act,NF-kB neuron act,FLuc act counter,STAT1 activ conf,NFkB act,STAT3 act 2
COc1cccc(/C=N/n2cnc3ccccc32)c1OC,6,162*,0.1,152*,4.1*,0.9,205*,131,107
O=C(COC(=O)c1ccccc1NC(=O)C1CC1)c1ccc2c(c1)OCCO2,72*,159*,-0.87,38,0.59,0.3,170*,105,101
Nc1nn(-c2ccccc2)c(N)c1N=Nc1ccccc1,51*,202*,-0.39,3,8.1*,0.5,228*,126,115*
CCC1(c2ccc(F)cc2)NC(=O)N(CC(=O)Nc2ccc(-c3nc4ccc(C)cc4s3)cc2)C1=O (configuration not stated),27,169*,-0.89,214*,1.1,0.7,201*,133,112*
CCOc1ccc(/C=N/O)cc1,0,104,1.4,-13,1.2,1,·,·,·
COC(=O)c1nn(-c2cccc(C(F)(F)F)c2)c(=O)cc1Sc1ccccn1,-6,95,0.74,17,1.1,1.1,·,·,·
O=C(CCC(=O)N1CCc2ccccc21)N1CCc2ccccc21,·,102,·,12,·,·,·,·,·
CC(=O)Nc1cccc(CNCc2cccc(NC(C)=O)c2)c1,-2,90,·,11,1.1,1,·,·,·
Nc1cc(Oc2ccc(F)cc2F)cc([N+](=O)[O-])c1,-2,95,·,13,0.96,1,·,·,·
CC(Cc1cccs1)NC(=O)Nc1ccc([N+](=O)[O-])cc1 (configuration not stated),1,111,·,29,1.4,1,·,·,·
CCOC(=O)c1ccc(N2Cc3ccccc3C2=NC(=O)c2cccs2)cc1,0,115,-0.84,98,1.8,1,·,·,·
CS(=O)(=O)c1cnc2c(-c3ccc(F)cc3)cnn2c1N,46,162*,-0.1,33,3.5*,0.5,189*,125,106
COc1ccc(CCNC(=O)COc2ccc(S(=O)(=O)NC3CCCCC3)cc2Cl)cc1,-6,99,0.58,-11,0.39,1.1,·,·,·
CCOC(=O)c1sc(NC(=O)Nc2ccccc2Cl)cc1C,80*,186*,-1,220*,4.2*,0.2,295*,113,96
COc1ccc2nc(SCC(N)=O)[nH]c2c1,-3,102,0.33,-6,1.1,1,·,·,·

# Screening data: PubChem BioAssay, several laboratories
